Data as given in ChEMBL document CHEMBL1777686, “Discovery of DA-1229: a potent, long acting dipeptidyl peptidase-4 inhibitor for the treatment of type 2 diabetes” (Bioorg Med Chem Lett, 2011).
One block for each compound: values may come before it.

Experiments:
Cytochrome P450 3A4 = Cytochrome P450 3A4 (Homo sapiens, UniProt P08684); assay: Inhibition of CYP3A4; format: ADME
Cytochrome P450 1A2 = target: T1, Cytochrome P450 1A2 (Homo sapiens, UniProt P05177); assay: Inhibition of CYP1A2; format: ADME
T1 sequence (P05177 whole entry): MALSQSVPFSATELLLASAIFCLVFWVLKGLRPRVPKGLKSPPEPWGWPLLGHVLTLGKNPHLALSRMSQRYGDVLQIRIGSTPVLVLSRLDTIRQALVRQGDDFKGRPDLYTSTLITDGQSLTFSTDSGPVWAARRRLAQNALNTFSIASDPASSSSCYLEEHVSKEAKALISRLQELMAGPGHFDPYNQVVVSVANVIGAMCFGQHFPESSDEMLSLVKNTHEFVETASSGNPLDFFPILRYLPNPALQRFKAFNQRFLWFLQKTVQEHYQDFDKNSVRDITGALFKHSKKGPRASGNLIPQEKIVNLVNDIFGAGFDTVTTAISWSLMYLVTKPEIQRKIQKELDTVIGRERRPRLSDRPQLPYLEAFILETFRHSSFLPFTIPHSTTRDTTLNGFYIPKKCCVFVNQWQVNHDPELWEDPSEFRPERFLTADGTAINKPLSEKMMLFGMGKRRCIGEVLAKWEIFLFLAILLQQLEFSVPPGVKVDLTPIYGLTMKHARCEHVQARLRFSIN

Cytochrome P450 2C19 = Cytochrome P450 2C19 (Homo sapiens, UniProt P33261); assay: Inhibition of CYP2C19; format: ADME
Cytochrome P450 2C9 = Cytochrome P450 2C9 (Homo sapiens, UniProt P11712); assay: Inhibition of CYP2C9; format: ADME
Cytochrome P450 2D6 = Cytochrome P450 2D6 (Homo sapiens, UniProt P10635); assay: Inhibition of CYP2D6; format: ADME
Rattus norvegicus [1] = assay: Inhibition of DPP-4 in Sprague-Dawley rat plasma at 3 mg/kg, po administered as single dose measured at 24 hrs post dose; format: functional
Outline: (§1)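 SD rats received a single oral dose of 1, 3 or 10 mg/kg. Plasma was sampled from 30 min up to 24 h after dosing, and plasma DPP-4 activity was measured as percent inhibition.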

Rattus norvegicus [2] = organism: Rattus norvegicus; conditions: Sprague-Dawley, Plasma, 1 mg/kg
Mus musculus [3] = assay: Antidiabetic activity in C57BL/6J mouse assessed as inhibition of blood glucose elevation at 1 mg/kg, po administered 30 mins before glucose challenge by oral glucose tolerance test; format: functional
Outline: (§2)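 Oral dosing in C57BL/6J mice at 0.1, 0.3 or 1.0 mg/kg in 0.5% methylcellulose vehicle, followed by a 2 g/kg glucose challenge 30 min post-dose. […] Percent inhibition was calculated from AUC normalized to non-glucose controls. Means ± SEM.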

[4] = Volume of distribution at steady state in rat; format: ADME, organism-based; conditions: in vivo, read-out: Vdss
Mus musculus [5] = assay: Antidiabetic activity in po dosed C57BL/6J mouse assessed as reduction in glucose AUC administered 30 mins before glucose challenge measured up to 120 mins by oral glucose tolerance test; format: functional, organism-based; outline: as §2
Rattus norvegicus [6] = assay: Inhibition of DPP-4 in Sprague-Dawley rat plasma at 10 mg/kg, po administered as single dose measured at 24 hrs post dose; format: functional; outline: as §1
[7] = Oral bioavailability in rat; format: ADME, organism-based; conditions: in vivo
[8] = Clearance in rat; format: ADME, organism-based; conditions: in vivo
[9] = Half life in human liver microsomes; format: ADME, Microsome
[10] = target: Voltage-gated inwardly rectifying potassium channel KCNH2 (Homo sapiens, UniProt Q12809); assay: Inhibition of human ERG by patch clamp method
[11] = Half life in rat; format: ADME, organism-based; conditions: in vivo
Rattus norvegicus [12] = assay: Inhibition of DPP-4 in Sprague-Dawley rat plasma at 1 mg/kg, po administered as single dose measured at 24 hrs post dose; format: functional; outline: as §1

Cytochrome P450 3A4, sequence (P08684 whole entry): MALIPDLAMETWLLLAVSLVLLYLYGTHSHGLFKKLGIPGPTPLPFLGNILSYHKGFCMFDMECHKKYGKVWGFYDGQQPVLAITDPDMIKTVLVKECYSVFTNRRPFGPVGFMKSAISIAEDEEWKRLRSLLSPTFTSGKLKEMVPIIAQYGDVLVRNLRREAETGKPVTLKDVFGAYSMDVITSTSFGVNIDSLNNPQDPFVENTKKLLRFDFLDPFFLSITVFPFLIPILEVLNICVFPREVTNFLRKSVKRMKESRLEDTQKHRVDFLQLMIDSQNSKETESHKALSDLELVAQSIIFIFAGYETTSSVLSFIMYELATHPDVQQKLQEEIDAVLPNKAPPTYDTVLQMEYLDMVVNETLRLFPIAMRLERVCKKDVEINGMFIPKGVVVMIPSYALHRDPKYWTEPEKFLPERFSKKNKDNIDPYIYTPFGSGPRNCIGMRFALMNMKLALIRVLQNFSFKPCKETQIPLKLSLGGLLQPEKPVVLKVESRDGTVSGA
Cytochrome P450 2D6, sequence (P10635 whole entry): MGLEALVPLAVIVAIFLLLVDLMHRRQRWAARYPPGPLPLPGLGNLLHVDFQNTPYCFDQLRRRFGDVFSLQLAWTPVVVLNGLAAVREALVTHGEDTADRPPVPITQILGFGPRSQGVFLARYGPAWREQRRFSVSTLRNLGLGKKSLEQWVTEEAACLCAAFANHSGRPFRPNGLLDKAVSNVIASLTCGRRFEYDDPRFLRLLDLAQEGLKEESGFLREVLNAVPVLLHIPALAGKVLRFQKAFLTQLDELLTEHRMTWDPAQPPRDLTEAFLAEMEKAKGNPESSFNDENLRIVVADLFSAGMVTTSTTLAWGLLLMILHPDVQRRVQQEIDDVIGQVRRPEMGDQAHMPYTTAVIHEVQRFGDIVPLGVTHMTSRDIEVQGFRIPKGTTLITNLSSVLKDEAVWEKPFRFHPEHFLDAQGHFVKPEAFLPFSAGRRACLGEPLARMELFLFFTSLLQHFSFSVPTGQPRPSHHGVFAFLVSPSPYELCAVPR
Cytochrome P450 2C19, sequence (P33261 whole entry): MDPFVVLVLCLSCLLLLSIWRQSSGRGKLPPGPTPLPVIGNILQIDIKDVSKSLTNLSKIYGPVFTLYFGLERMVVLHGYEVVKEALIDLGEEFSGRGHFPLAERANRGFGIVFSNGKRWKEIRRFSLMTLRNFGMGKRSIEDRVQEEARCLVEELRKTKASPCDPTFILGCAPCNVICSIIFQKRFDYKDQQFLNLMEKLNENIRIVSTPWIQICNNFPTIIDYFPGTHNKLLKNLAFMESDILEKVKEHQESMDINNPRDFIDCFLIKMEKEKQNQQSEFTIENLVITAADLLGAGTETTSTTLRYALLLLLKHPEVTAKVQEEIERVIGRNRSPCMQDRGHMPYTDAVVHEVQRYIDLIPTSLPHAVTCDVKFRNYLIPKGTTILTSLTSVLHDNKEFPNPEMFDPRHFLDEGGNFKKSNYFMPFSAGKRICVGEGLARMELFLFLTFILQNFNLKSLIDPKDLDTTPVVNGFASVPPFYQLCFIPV
Cytochrome P450 2C9, sequence (P11712 whole entry): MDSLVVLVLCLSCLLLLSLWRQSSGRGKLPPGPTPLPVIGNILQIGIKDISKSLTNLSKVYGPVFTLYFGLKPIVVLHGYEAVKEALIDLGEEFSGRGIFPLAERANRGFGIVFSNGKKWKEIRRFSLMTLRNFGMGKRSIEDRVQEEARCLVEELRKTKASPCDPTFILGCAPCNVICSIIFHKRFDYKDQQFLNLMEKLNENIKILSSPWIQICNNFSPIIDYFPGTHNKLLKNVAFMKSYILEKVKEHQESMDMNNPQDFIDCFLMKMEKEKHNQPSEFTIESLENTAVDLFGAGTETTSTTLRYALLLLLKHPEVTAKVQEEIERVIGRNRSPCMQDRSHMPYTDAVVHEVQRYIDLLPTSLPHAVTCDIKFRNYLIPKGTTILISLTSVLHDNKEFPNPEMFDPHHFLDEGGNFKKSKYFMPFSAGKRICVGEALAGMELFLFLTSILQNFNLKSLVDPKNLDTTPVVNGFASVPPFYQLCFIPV
Voltage-gated inwardly rectifying potassium channel KCNH2, sequence (Q12809 whole entry): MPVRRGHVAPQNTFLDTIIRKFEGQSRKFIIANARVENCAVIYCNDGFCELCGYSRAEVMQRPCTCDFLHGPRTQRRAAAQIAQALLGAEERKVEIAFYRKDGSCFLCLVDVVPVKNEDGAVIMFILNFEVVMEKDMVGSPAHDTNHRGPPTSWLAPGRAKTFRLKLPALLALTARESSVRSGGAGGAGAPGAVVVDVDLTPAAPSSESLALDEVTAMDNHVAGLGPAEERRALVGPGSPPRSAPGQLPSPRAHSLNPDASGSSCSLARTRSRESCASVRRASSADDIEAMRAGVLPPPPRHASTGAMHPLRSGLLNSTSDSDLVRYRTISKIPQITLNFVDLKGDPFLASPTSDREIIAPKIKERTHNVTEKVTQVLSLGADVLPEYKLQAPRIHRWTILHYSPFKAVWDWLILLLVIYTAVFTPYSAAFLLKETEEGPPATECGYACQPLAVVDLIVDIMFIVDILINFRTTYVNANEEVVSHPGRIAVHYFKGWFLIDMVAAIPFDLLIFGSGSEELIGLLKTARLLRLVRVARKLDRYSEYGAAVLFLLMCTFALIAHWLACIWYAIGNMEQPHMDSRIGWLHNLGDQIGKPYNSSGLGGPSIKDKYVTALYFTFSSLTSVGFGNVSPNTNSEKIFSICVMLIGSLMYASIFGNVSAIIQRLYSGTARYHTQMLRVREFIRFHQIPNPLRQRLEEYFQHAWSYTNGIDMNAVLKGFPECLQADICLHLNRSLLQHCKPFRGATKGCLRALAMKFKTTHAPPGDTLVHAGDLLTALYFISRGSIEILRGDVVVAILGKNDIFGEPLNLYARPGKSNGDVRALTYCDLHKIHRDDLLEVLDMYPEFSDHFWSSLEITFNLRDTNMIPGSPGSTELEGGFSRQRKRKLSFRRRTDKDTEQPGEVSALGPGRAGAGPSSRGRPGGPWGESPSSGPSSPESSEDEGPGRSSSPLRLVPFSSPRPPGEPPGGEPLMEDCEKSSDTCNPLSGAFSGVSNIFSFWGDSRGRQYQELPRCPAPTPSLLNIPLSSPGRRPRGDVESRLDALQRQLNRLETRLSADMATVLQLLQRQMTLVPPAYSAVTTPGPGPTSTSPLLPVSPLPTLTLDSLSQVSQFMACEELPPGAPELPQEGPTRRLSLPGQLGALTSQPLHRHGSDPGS

- IC50 (Cytochrome P450 3A4): 1.07 µM
Structure (SMILES): COc1ccc(CN2CCN(C(=O)C[C@H](N)Cc3cc(F)c(F)cc3F)CC2=O)cc1

- inhibition (INH) (Cytochrome P450 1A2): Not Active
- inhibition (INH) (Cytochrome P450 2C19): Not Active
- inhibition (INH) (Cytochrome P450 2C9): Not Active
- inhibition (INH) (Cytochrome P450 3A4): Not Active
- inhibition (INH) (Cytochrome P450 2D6): Not Active
Structure (SMILES): N[C@@H](CC(=O)N1CCNC(=O)[C@H]1CO)Cc1cc(F)c(F)cc1F

- INH (Cytochrome P450 1A2): > 50 µM
- Vd [4]: 12 L/kg
- INH (Cytochrome P450 2C19): > 50 µM
- INH (Cytochrome P450 2C9): > 50 µM
- INH (Cytochrome P450 3A4): > 50 µM
- bioavailability [7]: 74.8%
- INH (Cytochrome P450 2D6): > 50 µM
- clearance [8]: 60.5 mL/min/kg
- half-life [9]: > 1.5 h
- half-life [11]: 6.1 h
Structure (SMILES): CC(C)(C)OC[C@@H]1C(=O)NCCN1C(=O)C[C@H](N)Cc1cc(F)c(F)cc1F [EVOGLIPTIN]
- inhibition in vivo at 3 mg/kg (Rattus norvegicus [1]): 82.9%
- inhibition (Rattus norvegicus [2]): Dose-dependent effect
- inhibition in vivo at 1 mg/kg (Mus musculus [3]): 63%
- Activity (Mus musculus [5]): Dose-dependent effect
- inhibition in vivo at 10 mg/kg (Rattus norvegicus [6]): 87.2%
- IC50 [10]: 79.6 µM
- inhibition in vivo at 1 mg/kg (Rattus norvegicus [12]): 72.5%
